Calls of active or inactive are those of the source.
What was measured:
Assay type in all cases: functional, organism-based
Bacillus anthracis = test: Antibacterial activity against Bacillus anthracis at 1mM by almar blue dye reduction assay
Bacillus cereus = test: Antibacterial activity against Bacillus cereus at 1 mM by almar blue dye reduction assay
In short: (§1)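 Single-point primary screen at 1 mM using Alamar Blue dye reduction as the growth read-out.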

Bacillus subtilis = test: Antibacterial activity against Bacillus subtilis at 1 mM by almar blue dye reduction assay; in short: as §1
Staphylococcus aureus = test: Antibacterial activity against Staphylococcus aureus at 1 mM by almar blue dye reduction assay; in short: as §1
Escherichia coli = test: Antibacterial activity against Escherichia coli at 1 mM by almar blue dye reduction assay; in short: as §1
Pseudomonas aeruginosa = test: Antibacterial activity against Pseudomonas aeruginosa at 1 mM by almar blue dye reduction assay; in short: as §1
Candida albicans = test: Antifungal activity against Candida albicans at 1 mM by almar blue dye reduction assay; in short: as §1
Cryptococcus neoformans = test: Antifungal activity against Cryptococcus neoformans at 1 mM by almar blue dye reduction assay; in short: as §1
Saccharomyces cerevisiae = test: Antifungal activity against Saccharomyces cerevisiae at 1 mM by almar blue dye reduction assay; in short: as §1

Measured: Activity

CCN(CC)C(=O)[C@H](C)[C@H]1CC[C@@H](C[C@@H](C)n2cc(C#CCOC)nn2)O1
inactive: all assays above

COc1cccc(OCC#Cc2cn([C@H](C)C[C@@H]3CC[C@H]([C@@H](C)C(=O)NC(C)C)O3)nn2)c1OC
inactive: all assays above

C[C@H](C[C@@H]1CC[C@H]([C@@H](C)C(=O)N2CCCC2)O1)n1cc(C#CCC2CCCC2)nn1
inactive: all assays above

C[C@H](CC1CCC([C@@H](C)C(=O)N(C)Cc2ccccc2)O1)n1cc(C#CCOC(=O)OCc2ccccc2)nn1 (single isomer, unassigned)
inactive: all assays above

CCC(=O)OCC#Cc1cn([C@H](C)CC2CCC([C@@H](C)C(=O)N(CC)CC)O2)nn1 (single isomer, unassigned)
inactive: all assays above

C[C@H](C[C@@H]1CC[C@H]([C@@H](C)C(=O)N2CCCC2)O1)n1cc(C#CCN2CCOCC2)nn1
inactive: all assays above

CCN(CC)C(=O)[C@H](C)[C@H]1CC[C@@H](C[C@@H](C)n2cc(C#Cc3ccc(-c4ccccc4)cc3)nn2)O1
inactive: all assays above

C[C@H](C[C@@H]1CC[C@H]([C@@H](C)C(=O)N2CCN(CC3CCCO3)CC2)O1)n1cc(C#Cc2ccccc2)nn1 (stereo partly specified)
inactive: all assays above

C[C@H](C[C@@H]1CC[C@H]([C@@H](C)C(=O)N2CCN(CC3CCCO3)CC2)O1)n1cc(C#CCN2CCC(c3ccccc3)CC2)nn1 (stereo partly specified)
inactive: all assays above

COCC#Cc1cn([C@H](C)C[C@@H]2CC[C@H]([C@@H](C)C(=O)N(C)Cc3ccccc3)O2)nn1
inactive: all assays above

CCN(CC)C(=O)[C@H](C)[C@H]1CC[C@@H](C[C@@H](C)n2cc(C#Cc3ccc(OC)cc3)nn2)O1
inactive: all assays above

C[C@H](C[C@@H]1CC[C@H]([C@@H](C)C(=O)N2CCCC2)O1)n1cc(C#Cc2ccc(-c3ccccc3)cc2)nn1
inactive: all assays above

C[C@H](C[C@@H]1CC[C@H]([C@@H](C)C(=O)N2CCCC2)O1)n1cc(C#CC2=CCCCC2)nn1
inactive: all assays above

CCN(CC)C(=O)[C@H](C)[C@H]1CC[C@@H](C[C@@H](C)n2cc(C#Cc3ccc(C(F)(F)F)cc3)nn2)O1
inactive: all assays above

C[C@H](C[C@@H]1CC[C@H]([C@@H](C)C(=O)N2CCN(CC3CCCO3)CC2)O1)n1cc(C#CCN2CCN(c3ccccc3)CC2)nn1 (stereo partly specified)
inactive: all assays above

C[C@H](C[C@@H]1CC[C@H]([C@@H](C)C(=O)N2CCN(CC3CCCO3)CC2)O1)n1cc(C#CCN(C)CCc2ccccc2)nn1 (stereo partly specified)
inactive: all assays above

CCN(CC)C(=O)[C@H](C)[C@H]1CC[C@@H](C[C@@H](C)n2cc(C#CCOc3cccc(-c4ccccc4)c3)nn2)O1
inactive: all assays above

CC(C)CC#Cc1cn([C@H](C)C[C@@H]2CC[C@H]([C@@H](C)C(=O)NC(C)C)O2)nn1
inactive: all assays above

CCC(=O)OCC#Cc1cn([C@H](C)CC2CCC([C@@H](C)C(=O)N(C)Cc3ccccc3)O2)nn1 (single isomer, unassigned)
inactive: all assays above

CCC(=O)OCC#Cc1cn([C@H](C)CC2CCC([C@@H](C)C(=O)N3CCCC3)O2)nn1 (single isomer, unassigned)
inactive: all assays above

Cc1cccc(NC(=O)OCC#Cc2cn([C@H](C)CC3CCC([C@@H](C)C(=O)N4CCCC4)O3)nn2)c1 (single isomer, unassigned)
inactive: all assays above

C[C@H](C[C@@H]1CC[C@H]([C@@H](C)C(=O)N2CCCC2)O1)n1cc(C#CCOc2cccc(-c3ccccc3)c2)nn1
inactive: all assays above

C[C@H](C[C@@H]1CC[C@H]([C@@H](C)C(=O)N2CCCC2)O1)n1cc(C#Cc2ccccc2)nn1
not listed: Saccharomyces cerevisiae
inactive: all other assays above

From ChEMBL document CHEMBL1155099, “Natural products in parallel synthesis: triazole libraries of nonactic acid” (2008)
